Columns and labels:
[1] = test system: Mus musculus; test: Harding Passey melanoma tumor and organ incorporation of radioactivity 48 hr after 5.1 microCi dose injected intramuscularly in mouse tumor; assay type: functional
Outline: (§1)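 Harding Passey melanoma tissue (strongly melanized) was minced, and the brei was implanted subcutaneously into the right flank of DBA/2 mice. Tumors reached about 6×7 mm by 2 weeks. The ³⁵S-labelled thiouracil was injected intramuscularly into the right thigh, and animals were killed 48 h later. Four samples were taken per tumor and one per organ. Tissue was solubilized at 37 °C for 16 h, bleached, and scintillation-counted. Results are radioactivity per mg wet weight.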

[2] = test system: S91; test: Growth inhibition of Cloudman S91 Melanoma cells at 10 uM drug concentration; values are per cent of control; settings: Mus musculus
[3] = test system: Mus musculus; test: Harding Passey melanoma tumor and organ incorporation of radioactivity 48 hr after 5.1 microCi dose injected intramuscularly in mouse kidney; assay type: functional; outline: as §1
[4] = test system: Mus musculus; test: Harding Passey melanoma tumor and organ incorporation of radioactivity 48 hr after 5.1 microCi dose injected intramuscularly in mouse eye; assay type: functional; outline: as §1
[5] = test system: Mus musculus; test: Harding Passey melanoma tumor and organ incorporation of radioactivity 48 hr after 5.1 microCi dose injected intramuscularly in mouse spleen; assay type: functional; outline: as §1
[6] = test system: Mus musculus; test: Harding Passey melanoma tumor and organ incorporation of radioactivity 48 hr after 5.1 microCi dose injected intramuscularly in mouse liver; assay type: functional; outline: as §1
[7] = test system: Mus musculus; test: Harding Passey melanoma tumor and organ incorporation of radioactivity 48 hr after 5.1 microCi dose injected intramuscularly in mouse lung; assay type: functional; outline: as §1
[8] = test system: S91; test: Growth inhibition of Cloudman S91 Melanoma cells at 1 uM drug concentration; values are per cent of control; settings: Mus musculus
[9] = test system: Mus musculus; test: Harding Passey melanoma tumor and organ incorporation of radioactivity 48 hr after 1.4 microCi dose injected intramuscularly in mouse liver; assay type: functional; outline: as §1
[10] = test system: Mus musculus; test: Cloudman S 91 melanoma tumor and organ incorporation of radioactivity 48 hr after 1.4 microCi dose injected intramuscularly in mouse kidney; assay type: functional
Outline: (§2)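 Cloudman S 91 cells in culture (3×10^6) were implanted subcutaneously into the right flank of DBA/2 mice. After 2 weeks the tumors were about 6×7 mm. The ³⁵S-labelled thiouracil was given intramuscularly into the right thigh, and mice were killed 48 h later. Four samples were taken per tumor and one per organ. Tissue was solubilized at 37 °C for 16 h, bleached, and counted by liquid scintillation. Results are radioactivity per mg wet weight.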

[11] = test system: Mus musculus; test: Harding Passey melanoma tumor and organ incorporation of radioactivity 48 hr after 1.4 microCi dose injected intramuscularly in mouse kidney; assay type: functional; outline: as §1
[12] = test system: Mus musculus; test: Harding Passey melanoma tumor and organ incorporation of radioactivity 48 hr after 1.4 microCi dose injected intramuscularly in mouse lung; assay type: functional; outline: as §1
[13] = test system: Mus musculus; test: Cloudman S 91 melanoma tumor and organ incorporation of radioactivity 48 hr after 1.4 microCi dose injected intramuscularly in mouse liver; assay type: functional; outline: as §2
[14] = test system: Mus musculus; test: Harding Passey melanoma tumor and organ incorporation of radioactivity 48 hr after 1.4 microCi dose injected intramuscularly in mouse eye; assay type: functional; outline: as §1
[15] = test system: Mus musculus; test: Cloudman S 91 melanoma tumor and organ incorporation of radioactivity 48 hr after 1.4 microCi dose injected intramuscularly in mouse tumor; assay type: functional; outline: as §2
[16] = test system: Mus musculus; test: Harding Passey melanoma tumor and organ incorporation of radioactivity 48 hr after 1.4 microCi dose injected intramuscularly in mouse spleen; assay type: functional; outline: as §1
[17] = test system: Mus musculus; test: Harding Passey melanoma tumor and organ incorporation of radioactivity 48 hr after 1.4 microCi dose injected intramuscularly in mouse tumor; assay type: functional; outline: as §1
[18] = test system: Mus musculus; test: Cloudman S 91 melanoma tumor and organ incorporation of radioactivity 48 h after 1.4 microCi dose injected intramuscularly in mouse lung; assay type: functional; outline: as §2
[19] = test system: Mus musculus; test: Cloudman S 91 melanoma tumor and organ incorporation of radioactivity 48 hr after 1.4 microCi dose injected intramuscularly in mouse eye; assay type: functional; outline: as §2
[20] = test system: Mus musculus; test: Cloudman S 91 melanoma tumor and organ incorporation of radioactivity 48 hr after 1.4 microCi dose injected intramuscularly in mouse spleen; assay type: functional; outline: as §2
[21] = test system: Mus musculus; test: Cloudman S 91 melanoma tumor and organ incorporation of radioactivity 48 h after 2.2 microCi dose injected intramuscularly in mouse eye; assay type: functional; outline: as §2
[22] = test system: Mus musculus; test: Cloudman S 91 melanoma tumor and organ incorporation of radioactivity 48 hr after 2.2 microCi dose injected intramuscularly in mouse spleen; assay type: functional; outline: as §2
[23] = test system: Mus musculus; test: Harding Passey melanoma tumor and organ incorporation of radioactivity 48 hr after 2.2 microCi dose injected intramuscularly in mouse lung; assay type: functional; outline: as §1
[24] = test system: Mus musculus; test: Cloudman S 91 melanoma tumor and organ incorporation of radioactivity 48 hr after 2.2 microCi dose injected intramuscularly in mouse tumor; assay type: functional; outline: as §2
[25] = test system: Mus musculus; test: Cloudman S 91 melanoma tumor and organ incorporation of radioactivity 48 hr after 2.2 microCi dose injected intramuscularly in mouse kidney; assay type: functional; outline: as §2
[26] = test system: Mus musculus; test: Harding Passey melanoma tumor and organ incorporation of radioactivity 48 hr after 2.2 microCi dose injected intramuscularly in mouse eye; assay type: functional; outline: as §1
[27] = test system: Mus musculus; test: Cloudman S 91 melanoma tumor and organ incorporation of radioactivity 48 hr after 2.2 microCi dose injected intramuscularly in mouse liver; assay type: functional; outline: as §2
[28] = test system: Mus musculus; test: Harding Passey melanoma tumor and organ incorporation of radioactivity 48 hr after 2.2 microCi dose injected intramuscularly in mouse tumor; assay type: functional; outline: as §1
[29] = test system: Mus musculus; test: Harding Passey melanoma tumor and organ incorporation of radioactivity 48 hr after 2.2 microCi dose injected intramuscularly in mouse liver; assay type: functional; outline: as §1
[30] = test system: Mus musculus; test: Harding Passey melanoma tumor and organ incorporation of radioactivity 48 hr after 2.2 microCi dose injected intramuscularly in mouse spleen; assay type: functional; outline: as §1
[31] = test system: Mus musculus; test: Harding Passey melanoma tumor and organ incorporation of radioactivity 48 hr after 2.2 microCi dose injected intramuscularly in mouse kidney; assay type: functional; outline: as §1
[32] = test system: Mus musculus; test: Cloudman S 91 melanoma tumor and organ incorporation of radioactivity 48 hr after 2.2 microCi dose injected intramuscularly in mouse lung; assay type: functional; outline: as §2

SMILES	level, % of control at 10 µM [2] [%]	level, % of control at 1 µM [8] [%]	further results
O=c1cc[nH]c(=S)[nH]1 [THIOURACIL]	97	97	Activity [1]: 153.3 c.p.m. min-1 mg-1; Activity [3]: 22.3 c.p.m. min-1 mg-1; Activity [4]: 23.1 c.p.m. min-1 mg-1; Activity [5]: 2.7 c.p.m. min-1 mg-1; Activity [6]: 20.5 c.p.m. min-1 mg-1; Activity [7]: 4.7 c.p.m. min-1 mg-1
CC1=C(/C=C/C(C)=C/C=C/C(C)=C/C(=O)OCCCCc2cnc(S)nc2O)C(C)(C)CCC1	–	73	–
CC(O)Cc1cnc(S)nc1O (configuration not stated)	106	134	–
N#CSCCCCc1cnc(S)nc1O	100	93	–
C/C=C/C=C/C(=O)OCCCCc1cnc(S)nc1O	94	139	–
CC1=C(/C=C/C(C)=C/C=C/C(C)=C/C(=O)O)C(C)(C)CCC1 [TRETINOIN]	–	11	–
CC(=O)OCCCCc1cnc(S)nc1O	94	90	–
Oc1nc(S)ncc1CCCCBr	100	109	–
CCOC(=O)c1ccc(/C=C(\C)c2ccc3c(c2)C(C)(C)CCC3(C)C)cc1 [AROTINOID]	98	134	–
O=Cc1ccc(C(=O)OCCCCc2cnc(S)nc2O)cc1	98	118	–
CCOC(=O)c1ccc(/C=C(\C)c2ccc3c(c2)CCCC3)cc1	97	81	–
O=C1CCCC/C1=C/CCCc1cnc(S)nc1O	89	87	–
C/C(=C\c1ccc(C(=O)OCCCCc2cnc(S)nc2O)cc1)c1ccc2c(c1)CCCC2	103	78	Activity [9]: 9.9 c.p.m. min-1 mg-1; Activity [10]: 4.5 c.p.m. min-1 mg-1; Activity [11]: 6.6 c.p.m. min-1 mg-1; Activity [12]: 3.7 c.p.m. min-1 mg-1; Activity [13]: 6.1 c.p.m. min-1 mg-1; Activity [14]: 1.9 c.p.m. min-1 mg-1; Activity [15]: 4.4 c.p.m. min-1 mg-1; Activity [16]: 1.2 c.p.m. min-1 mg-1; Activity [17]: 10.6 c.p.m. min-1 mg-1; Activity [18]: 3.2 c.p.m. min-1 mg-1; Activity [19]: 1.8 c.p.m. min-1 mg-1; Activity [20]: 1.7 c.p.m. min-1 mg-1
OCCCCc1cnc(S)nc1O	82	81	Activity [21]: 2.7 c.p.m. min-1 mg-1; Activity [22]: 1.5 c.p.m. min-1 mg-1; Activity [23]: 4 c.p.m. min-1 mg-1; Activity [24]: 7.6 c.p.m. min-1 mg-1; Activity [25]: 8 c.p.m. min-1 mg-1; Activity [26]: 2.6 c.p.m. min-1 mg-1; Activity [27]: 6.1 c.p.m. min-1 mg-1; Activity [28]: 24.8 c.p.m. min-1 mg-1; Activity [29]: 8.8 c.p.m. min-1 mg-1; Activity [30]: 1.5 c.p.m. min-1 mg-1; Activity [31]: 26.1 c.p.m. min-1 mg-1; Activity [32]: 3 c.p.m. min-1 mg-1
O=Cc1ccc(C(=O)OCCc2cnc(S)nc2O)cc1	83	82	–
C/C(=C\c1ccc(C(=O)OCCCCc2cnc(S)nc2O)cc1)c1ccc2c(c1)C(C)(C)CCC2(C)C	84	146	–
C/C(=C\c1ccc(C(=O)O)cc1)c1ccc2c(c1)C(C)(C)CCC2(C)C	98	122	–
